Converted amounts (≈) assume the structure as drawn. The source made the active and inactive calls. The rule behind the calls is not given here.
Columns and labels:
Parvimonas micra = test: Antimicrobial activity against Micromonas micros isolated from intra-abdominal infection and pelvic inflammatory disease patients after 48 hrs by agar dilution method; assay type: functional
Procedure, shortened: (§1)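 CLSI agar dilution on brucella blood agar supplemented with laked sheep blood, hemin and vitamin K. Inocula of about 1 × 10^5 CFU/spot were applied by Steers replicator, and plates were incubated 48 h at 35°C in an anaerobic glove box. MIC was the concentration giving marked growth reduction versus the anaerobic control plate. QC strains were included each run, and β-lactamase was detected by Cefinase disk.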

Prevotella intermedia [1] = test: Bactericidal activity against beta lactamase-positive Prevotella intermedia isolated from intra-abdominal infection and pelvic inflammatory disease patients assessed as bacterial killing at 2 times MIC after 48 hrs by time kill analysis; assay type: functional
Procedure, shortened: (§2)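 Anaerobic macrodilution time-kill. Inoculum from brucella blood plates, prepared and diluted in prereduced brucella broth inside the anaerobe chamber. Final 10^6 to 10^7 CFU/ml in prereduced brucella broth with 5% laked horse blood cells, 5 μg/ml hemin and 1 μg/ml vitamin K1. […] Shaken at 35°C for 48 h. Viable counts taken at 6, 12, 24 and 48 h. 99.9% kill taken as bactericidal.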

Finegoldia magna [2] = test: Antimicrobial activity against Finegoldia magna isolated from intra-abdominal infection and pelvic inflammatory disease patients after 48 hrs by agar dilution method; assay type: functional; procedure, shortened: as §1
[3] = test system: Peptostreptococcus anaerobius; test: Antimicrobial activity against Peptostreptococcus anaerobius isolated from intra-abdominal infection and pelvic inflammatory disease patients after 48 hrs by agar dilution method; assay type: functional; procedure, shortened: as §1
Finegoldia magna [4] = test: Bactericidal activity against beta lactamase-positive Finegoldia magna isolated from intra-abdominal infection and pelvic inflammatory disease patients assessed as bacterial killing at 2 times MIC after 48 hrs by time kill analysis; assay type: functional; procedure, shortened: as §2
[5] = test system: Enterocloster clostridioformis; test: Antimicrobial activity against Clostridium clostridioforme isolated from intra-abdominal infection and pelvic inflammatory disease patients after 48 hrs by agar dilution method; assay type: functional; procedure, shortened: as §1
Clostridioides difficile [6] = test: Antimicrobial activity against Clostridium difficile isolated from intra-abdominal infection and pelvic inflammatory disease patients after 48 hrs by agar dilution method; assay type: functional; procedure, shortened: as §1
Prevotella denticola = test: Antimicrobial activity against beta lactamase-positive Prevotella denticola isolated from intra-abdominal infection and pelvic inflammatory disease patients after 48 hrs by agar dilution method; assay type: functional; procedure, shortened: as §1
[7] = test system: Clostridium paraputrificum; test: Antimicrobial activity against Clostridium paraputrificum isolated from intra-abdominal infection and pelvic inflammatory disease patients after 48 hrs by agar dilution method; assay type: functional; procedure, shortened: as §1
Prevotella buccae = test: Antimicrobial activity against beta lactamase-positive Prevotella buccae isolated from intra-abdominal infection and pelvic inflammatory disease patients after 48 hrs by agar dilution method; assay type: functional; conditions: Segatella buccae; procedure, shortened: as §1
Bacteroides ovatus = test: Antimicrobial activity against beta lactamase-positive Bacteroides ovatus isolated from intra-abdominal infection and pelvic inflammatory disease patients after 48 hrs by agar dilution method; assay type: functional; procedure, shortened: as §1
Bacteroides fragilis [8] = test: Antimicrobial activity against beta lactamase-positive Bacteroides fragilis isolated from intra-abdominal infection and pelvic inflammatory disease patients after 48 hrs by time kill analysis; assay type: functional
Procedure, shortened: (§3)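 The MIC was read by inspecting macrodilution time-kill tubes. Vials held prereduced brucella broth with 5% laked horse blood cells, hemin 5 μg/ml and vitamin K1 1 μg/ml. Final inoculum was 10^6–10^7 CFU/ml, prepared inside the anaerobe chamber. Vials were incubated 48 h at 35°C in a shaking water bath.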

Phocaeicola vulgatus = test: Antimicrobial activity against beta lactamase-positive Bacteroides vulgatus isolated from intra-abdominal infection and pelvic inflammatory disease patients after 48 hrs by agar dilution method; assay type: functional; procedure, shortened: as §1
Clostridioides difficile [9] = test: Bactericidal activity against Clostridium difficile isolated from intra-abdominal infection and pelvic inflammatory disease patients assessed as 99.9% bacterial killing at 2 times MIC after 48 hrs by time kill analysis; assay type: functional, organism-based
Procedure, shortened: (§4)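 Macrodilution time-kill in prereduced brucella broth with 5% laked horse blood, hemin 5 μg/ml and vitamin K1 1 μg/ml, at final inoculum 10^6–10^7 CFU/ml. […] Viable counts were taken at 6, 12, 24 and 48 h on plates incubated 48 h anaerobically. 99.9% kill was taken as bactericidal.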

[10] = test system: Bacteroides thetaiotaomicron; test: Bactericidal activity against beta lactamase-positive Bacteroides thetaiotaomicron isolated from intra-abdominal infection and pelvic inflammatory disease patients assessed as bacterial killing at 2 times MIC after 48 hrs by time kill analysis; assay type: functional; procedure, shortened: as §4
Prevotella intermedia [11] = test: Antimicrobial activity against beta lactamase-positive Prevotella intermedia isolated from intra-abdominal infection and pelvic inflammatory disease patients after 48 hrs by time kill analysis; assay type: functional; procedure, shortened: as §3
Prevotella corporis = test: Antimicrobial activity against beta lactamase-positive Prevotella corporis isolated from intra-abdominal infection and pelvic inflammatory disease patients after 48 hrs by agar dilution method; assay type: functional; procedure, shortened: as §1
Porphyromonas gingivalis = test: Antimicrobial activity against Porphyromonas gingivalis isolated from intra-abdominal infection and pelvic inflammatory disease patients after 48 hrs by agar dilution method; assay type: functional; procedure, shortened: as §1
Prevotella nigrescens = test: Antimicrobial activity against beta lactamase-positive Prevotella nigrescens isolated from intra-abdominal infection and pelvic inflammatory disease patients after 48 hrs by agar dilution method; assay type: functional; procedure, shortened: as §1
Clostridioides difficile [12] = test: Bactericidal activity against Clostridium difficile isolated from intra-abdominal infection and pelvic inflammatory disease patients assessed as bacterial killing at 2 times MIC after 48 hrs by time kill analysis; assay type: functional; procedure, shortened: as §4
Fusobacterium nucleatum [13] = test: Bactericidal activity against beta lactamase-positive Fusobacterium nucleatum isolated from intra-abdominal infection and pelvic inflammatory disease patients assessed as bacterial killing at MIC after 24 hrs by time kill analysis; assay type: functional; procedure, shortened: as §2
Anaerococcus tetradius = test: Antimicrobial activity against Anaerococcus tetradius isolated from intra-abdominal infection and pelvic inflammatory disease patients after 48 hrs by agar dilution method; assay type: functional; procedure, shortened: as §1
Bacteroides fragilis [14] = test: Bactericidal activity against beta lactamase-positive Bacteroides fragilis isolated from intra-abdominal infection and pelvic inflammatory disease patients assessed as bacterial killing at MIC after 24 hrs by time kill analysis; assay type: functional; procedure, shortened: as §4
Thomasclavelia ramosa = test: Antimicrobial activity against Clostridium ramosum isolated from intra-abdominal infection and pelvic inflammatory disease patients after 48 hrs by agar dilution method; assay type: functional; procedure, shortened: as §1
[15] = test system: Parabacteroides distasonis; test: Antimicrobial activity against beta lactamase-positive Bacteroides distasonis isolated from intra-abdominal infection and pelvic inflammatory disease patients after 48 hrs by agar dilution method; assay type: functional; procedure, shortened: as §1
[16] = test system: Paraclostridium bifermentans; test: Antimicrobial activity against Clostridium bifermentans isolated from intra-abdominal infection and pelvic inflammatory disease patients after 48 hrs by agar dilution method; assay type: functional; procedure, shortened: as §1
Fusobacterium nucleatum [17] = test: Bactericidal activity against beta lactamase-positive Fusobacterium nucleatum isolated from intra-abdominal infection and pelvic inflammatory disease patients assessed as bacterial killing at 2 times MIC after 48 hrs by time kill analysis; assay type: functional; procedure, shortened: as §2
Finegoldia magna [18] = test: Bactericidal activity against beta lactamase-positive Finegoldia magna isolated from intra-abdominal infection and pelvic inflammatory disease patients assessed as bacterial killing at MIC after 24 hrs by time kill analysis; assay type: functional; procedure, shortened: as §2
Prevotella intermedia [19] = test: Bactericidal activity against beta lactamase-positive Prevotella intermedia isolated from intra-abdominal infection and pelvic inflammatory disease patients assessed as bacterial killing at MIC after 24 hrs by time kill analysis; assay type: functional; procedure, shortened: as §2
Finegoldia magna [20] = test: Antimicrobial activity against beta lactamase-positive Finegoldia magna isolated from intra-abdominal infection and pelvic inflammatory disease patients after 48 hrs by time kill analysis; assay type: functional; procedure, shortened: as §3

SMILES: C[C@@H](O)[C@H]1C(=O)N2C(C(=O)O)=C(S[C@@H]3CN[C@H](C(=O)Nc4cccc(C(=O)O)c4)C3)[C@H](C)[C@H]12
- MIC50 (Parvimonas micra): 0.03 µg/mL (≈ 0.0631 µM)
- MIC90 (Parvimonas micra): 0.125 µg/mL (≈ 0.263 µM)
- Activity (Prevotella intermedia [1]): 99%
- MIC50 (Finegoldia magna [2]): 0.06 µg/mL (≈ 0.126 µM)
- MIC90 (Finegoldia magna [2]): 0.06 µg/mL (≈ 0.126 µM)
- MIC50 [3]: 0.5 µg/mL (≈ 1.05 µM)
- MIC90 [3]: 2 µg/mL (≈ 4.21 µM)
- Activity (Finegoldia magna [4]): 99%
- MIC [5]: 1 µg/mL (≈ 2.1 µM)
- MIC (Clostridioides difficile [6]): 4 µg/mL (≈ 8.41 µM)
- MIC50 (Clostridioides difficile [6]): 4 µg/mL (≈ 8.41 µM)
- MIC90 (Clostridioides difficile [6]): 8 µg/mL (≈ 16.8 µM)
- MIC50 (Prevotella denticola): 0.125 µg/mL (≈ 0.263 µM)
- MIC90 (Prevotella denticola): 0.5 µg/mL (≈ 1.05 µM)
- MIC [7]: 0.125 µg/mL (≈ 0.263 µM)
- MIC50 (Prevotella buccae): 0.125 µg/mL (≈ 0.263 µM)
- MIC90 (Prevotella buccae): 0.125 µg/mL (≈ 0.263 µM)
- MIC (Bacteroides ovatus): 0.5 µg/mL (≈ 1.05 µM)
- MIC50 (Bacteroides ovatus): 0.5 µg/mL (≈ 1.05 µM)
- MIC90 (Bacteroides ovatus): 2 µg/mL (≈ 4.21 µM)
- MIC (Bacteroides fragilis [8]): 0.25 µg/mL (≈ 0.526 µM)
- MIC50 (Phocaeicola vulgatus): 0.125 µg/mL (≈ 0.263 µM)
- MIC90 (Phocaeicola vulgatus): 2 µg/mL (≈ 4.21 µM)
- Activity (Clostridioides difficile [9]): inactive
- Activity [10]: 99%
- MIC (Prevotella intermedia [11]): 0.03 µg/mL (≈ 0.0631 µM)
- MIC50 (Prevotella corporis): 0.03 µg/mL (≈ 0.0631 µM)
- MIC90 (Prevotella corporis): 0.06 µg/mL (≈ 0.126 µM)
- MIC (Porphyromonas gingivalis): ≤ 0.016 µg/mL
- MIC50 (Prevotella nigrescens): 0.03 µg/mL (≈ 0.0631 µM)
- MIC90 (Prevotella nigrescens): 0.06 µg/mL (≈ 0.126 µM)
- Activity (Clostridioides difficile [12]): 99%
- Activity (Fusobacterium nucleatum [13]): 90%
- MIC (Anaerococcus tetradius): 0.06 µg/mL (≈ 0.126 µM)
- MIC50 (Anaerococcus tetradius): 0.06 µg/mL (≈ 0.126 µM)
- Activity (Bacteroides fragilis [14]): 90%
- MIC (Thomasclavelia ramosa): 1 µg/mL (≈ 2.1 µM)
- MIC50 (Thomasclavelia ramosa): 1 µg/mL (≈ 2.1 µM)
- MIC [15]: 0.5 µg/mL (≈ 1.05 µM)
- MIC50 [15]: 0.5 µg/mL (≈ 1.05 µM)
- MIC90 [15]: 1 µg/mL (≈ 2.1 µM)
- MIC [16]: 0.125 µg/mL (≈ 0.263 µM)
- Activity (Fusobacterium nucleatum [17]): 99%
- Activity (Finegoldia magna [18]): 90%
- Activity (Prevotella intermedia [19]): 90%
- MIC (Finegoldia magna [20]): 0.03 µg/mL (≈ 0.0631 µM)

SMILES: C[C@@H](O)[C@H]1C(=O)N2C(C(=O)O)=C(S[C@@H]3CN[C@H](C(=O)N(C)C)C3)[C@H](C)[C@H]12 [MEROPENEM]
- MIC (Parvimonas micra): 0.03 µg/mL (≈ 0.0782 µM)
- MIC50 (Parvimonas micra): 0.03 µg/mL (≈ 0.0782 µM)
- MIC90 (Parvimonas micra): 0.25 µg/mL (≈ 0.652 µM)
- Activity (Prevotella intermedia [1]): 99%
- MIC (Finegoldia magna [2]): 0.06 µg/mL (≈ 0.156 µM)
- MIC50 (Finegoldia magna [2]): 0.06 µg/mL (≈ 0.156 µM)
- MIC90 (Finegoldia magna [2]): 0.125 µg/mL (≈ 0.326 µM)
- MIC [3]: 0.25 µg/mL (≈ 0.652 µM)
- MIC50 [3]: 0.25 µg/mL (≈ 0.652 µM)
- MIC90 [3]: 2 µg/mL (≈ 5.22 µM)
- Activity (Finegoldia magna [4]): 99%
- MIC [5]: 1 µg/mL (≈ 2.61 µM)
- MIC50 (Clostridioides difficile [6]): 2 µg/mL (≈ 5.22 µM)
- MIC90 (Clostridioides difficile [6]): 4 µg/mL (≈ 10.4 µM)
- MIC50 (Prevotella denticola): 0.06 µg/mL (≈ 0.156 µM)
- MIC90 (Prevotella denticola): 0.25 µg/mL (≈ 0.652 µM)
- MIC [7]: 0.25 µg/mL (≈ 0.652 µM)
- MIC (Prevotella buccae): 0.06 µg/mL (≈ 0.156 µM)
- MIC50 (Prevotella buccae): 0.06 µg/mL (≈ 0.156 µM)
- MIC90 (Prevotella buccae): 0.06 µg/mL (≈ 0.156 µM)
- MIC (Bacteroides ovatus): 0.25 µg/mL (≈ 0.652 µM)
- MIC50 (Bacteroides ovatus): 0.25 µg/mL (≈ 0.652 µM)
- MIC90 (Bacteroides ovatus): 0.5 µg/mL (≈ 1.3 µM)
- MIC (Bacteroides fragilis [8]): 0.125 µg/mL (≈ 0.326 µM)
- MIC50 (Phocaeicola vulgatus): 0.25 µg/mL (≈ 0.652 µM)
- MIC90 (Phocaeicola vulgatus): 1 µg/mL (≈ 2.61 µM)
- Activity (Clostridioides difficile [9]): inactive
- Activity [10]: 99%
- MIC (Prevotella intermedia [11]): 0.03 µg/mL (≈ 0.0782 µM)
- MIC50 (Prevotella corporis): 0.03 µg/mL (≈ 0.0782 µM)
- MIC90 (Prevotella corporis): 0.06 µg/mL (≈ 0.156 µM)
- MIC (Porphyromonas gingivalis): ≤ 0.016 µg/mL
- MIC50 (Prevotella nigrescens): 0.03 µg/mL (≈ 0.0782 µM)
- MIC90 (Prevotella nigrescens): 0.06 µg/mL (≈ 0.156 µM)
- Activity (Clostridioides difficile [12]): 99%
- Activity (Fusobacterium nucleatum [13]): 90%
- MIC (Anaerococcus tetradius): 0.03 µg/mL (≈ 0.0782 µM)
- MIC50 (Anaerococcus tetradius): 0.03 µg/mL (≈ 0.0782 µM)
- Activity (Bacteroides fragilis [14]): 90%
- MIC50 (Thomasclavelia ramosa): 1 µg/mL (≈ 2.61 µM)
- MIC [15]: 0.125 µg/mL (≈ 0.326 µM)
- MIC50 [15]: 0.125 µg/mL (≈ 0.326 µM)
- MIC90 [15]: 0.5 µg/mL (≈ 1.3 µM)
- MIC [16]: 0.125 µg/mL (≈ 0.326 µM)
- Activity (Fusobacterium nucleatum [17]): 99%
- Activity (Finegoldia magna [18]): 90%
- Activity (Prevotella intermedia [19]): 90%
- MIC (Finegoldia magna [20]): 0.06 µg/mL (≈ 0.156 µM)

From ChEMBL document CHEMBL1151448, “Comparative antianaerobic activities of doripenem determined by MIC and time-kill analysis” (2008)
